In the library only some 3.6% were active in any assay of this set; here they are far more common.
PAFAH2 inh – PAFAH2 enzyme inhibitors, primary screen, biochemical, fluorescence polarization, human; hit rate 0.99% among 340,000; inhibition, % at 3.39 µM; AID 492956, 2010; Platelet-activating factor acetylhydrolase 2, cytoplasmic (Homo sapiens), Q99487; recombinant PAFAH2, FP-rhodamine activity probe;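 active = inhibition above the mean over all tested compounds plus 3 SD, cut at about 30% in these data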;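 note: inhibitors block probe labeling of enzyme so polarization drops; 0% = enzyme with DMSO and 100% = wells lacking PAFAH2 protein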
PAFAH1B3 inh – PAFAH1B3 enzyme inhibitors, primary screen, biochemical, fluorescence polarization, human; Platelet-activating factor acetylhydrolase IB subunit alpha1 (Homo sapiens), Q15102; recombinant PAFAH1B3, FP-rhodamine probe; inhibition, % at 3.39 µM; hit rate 0.28% among 340,000; AID 492972, 2010;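 active = inhibition above the screen-wide average of all tested compounds plus 3 SD, cut at about 25% in these data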;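 note: 0% = enzyme with DMSO only and 100% = wells lacking PAFAH1B3 protein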
Target sequence (Q15102 whole entry, looked up): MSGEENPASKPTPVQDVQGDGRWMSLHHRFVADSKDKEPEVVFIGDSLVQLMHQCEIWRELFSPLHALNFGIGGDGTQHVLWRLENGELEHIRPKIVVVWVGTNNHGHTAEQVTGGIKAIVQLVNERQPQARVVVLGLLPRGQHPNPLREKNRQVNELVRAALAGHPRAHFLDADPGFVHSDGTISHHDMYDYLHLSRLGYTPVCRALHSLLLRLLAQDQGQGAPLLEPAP
PAFAH1B2 FP inh – PAFAH1B2 enzyme inhibitors, primary screen, biochemical, fluorescence polarization, human; hit rate 1.2% among 340,000; AID 492953, 2010; recombinant PAFAH1B2, FP-rhodamine activity probe; inhibition, % at 3.39 µM;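 active = inhibition above the mean of all tested compounds plus 3 SD, cut at about 24% in these data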;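 note: 0% = enzyme with DMSO and 100% = wells lacking PAFAH1B2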
Target sequence (P68402 whole entry, looked up): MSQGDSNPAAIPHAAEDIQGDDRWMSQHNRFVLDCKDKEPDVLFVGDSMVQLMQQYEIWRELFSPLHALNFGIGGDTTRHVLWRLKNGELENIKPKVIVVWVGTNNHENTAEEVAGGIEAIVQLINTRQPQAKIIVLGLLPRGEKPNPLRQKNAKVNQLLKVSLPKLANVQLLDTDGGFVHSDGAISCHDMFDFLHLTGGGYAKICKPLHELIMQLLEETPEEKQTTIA
VIM-2 inhibitor – VIM-2 metallo-beta-lactamase inhibitors, primary screen, biochemical, epi-absorbance readout, Pseudomonas aeruginosa enzyme; purified VIM-2, nitrocefin hydrolysis, epi-absorbance fluorescence; inhibition, % at 5.6 µM; hit rate 0.89% among 290,000; AID 1527, 2009;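 active = inhibition above the mean of all tested compounds plus 3 SD, cutoff set per screening run, cut at about 7.5% in these data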;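 note: red hydrolysis product quenches plate fluorescence so inhibitors raise well fluorescence; 0% = enzyme with DMSO and 100% = DMSO without enzyme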
IMP-1 inh – IMP-1 metallo-beta-lactamase inhibitors, primary screen, biochemical, epi-absorbance readout, Pseudomonas aeruginosa enzyme | metallo-beta-lactamase IMP-1 (Pseudomonas aeruginosa) | purified IMP-1, nitrocefin hydrolysis, epi-absorbance fluorescence | inhibition, % at 5.6 µM | hit rate 0.45% among 290,000 | AID 1556, 2009;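 active = inhibition above the mean plus 3 SD of all compounds in the same screening run, cut at about 4.5% in these data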;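 note: 0% = IMP-1 with DMSO and 100% = DMSO wells lacking enzyme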
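Assay system: purified recombinant IMP-1 beta-lactamase. Input: IMP-1 0.2 nM before substrate addition. Buffer or medium: Zinc- and detergent-supplemented HEPES buffer, pH 7.1. Schedule: 25 °C, 15 min preincubation, 25 min reaction. Signal: Epi-absorbance fluorescence, 480 nm excitation, 530 nm emission. Evaluation: percent inhibition from optical density relative to buffer-blank wells.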
pPAFAH FP inh – pPAFAH enzyme inhibitors, primary screen, biochemical, fluorescence polarization, human; Platelet-activating factor acetylhydrolase (Homo sapiens), Q13093; recombinant pPAFAH, FP-rhodamine probe fluorescence polarization; inhibition, % at 3.39 µM; hit rate 1.5% among 330,000;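 active = inhibition above the mean inhibition across the screen plus 3 SD, cut at about 25% in these data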;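 note: inhibitors block binding of the rhodamine activity-based probe so polarization drops; 0% = enzyme with DMSO and 100% = wells lacking pPAFAH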
pPAFAH confirm – pPAFAH (PLA2G7) enzyme inhibitors, confirmation, biochemical, fluorescence polarization, human. hit rate 72% among 2,300. AID 463230, 2010. recombinant pPAFAH, FP-Rh probe fluorescence polarization. inhibition, % at 3.39 µM. shares compounds with pPAFAH FP inh;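 active = mean inhibition of the triplicate above the hit cutoff set for the earlier primary screen, cut at about 25% in these data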;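 note: 0% = enzyme with DMSO and 100% = wells lacking pPAFAH enzyme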
* marks the source's active call; other numbers are inactive results; . = no result shown.

SMILES	PAFAH2 inh	PAFAH1B3 inh	PAFAH1B2 FP inh	VIM-2 inhibitor	IMP-1 inh	pPAFAH FP inh	pPAFAH confirm
O=C1NC(=S)S/C1=C\c1ccc(SCc2ccccc2)o1	21	9	71*	-2	2	40*	58*
COc1ccc(OC)c(-c2oc3ccccc3c(=O)c2O)c1	-1	6	1	2	-1	5	.
Cn1c(N)c(C(=O)COC(=O)/C=C/c2cccc(Cl)c2)c(=O)n(C)c1=O	9	3	9	.	.	-12	.
O=[N+]([O-])c1cccc(N/N=C/c2cccc(O)c2O)c1	8	17	-2	0	-2	60*	66*
O=c1oc2ccccc2c2oc3cc(O)c(O)cc3c12	34*	9	-1	5	-3	73*	81*
Cc1ccc(C(=O)OCC(=O)NNC(=O)c2ccccc2)c(O)c1	0	12	8	-2	-4	7	.
CCCCCCCCCCCCN1[C@@H](CC(=O)O)c2cc(F)ccc2S1(=O)=O	-2	-3	31*	.	.	48*	34*
Cc1ccccc1N=Nc1ccc(O)c2ncccc12	1	9	3	-4	-2	41*	36*
Cc1cc([N+](=O)[O-])ccc1Nc1nc2ccccc2n2cnnc12	-3	4	8	5	-3	37*	5
COC(=O)c1ccc(-n2cncn2)c([N+](=O)[O-])c1	2	2	3	-2	-1	5	.
O=C1/C(=C/c2ccco2)Oc2c1ccc(O)c2CN1CCCCC1	10	17	4	1	0	37*	8
Cc1cccc(N2CCN(C(=O)c3ccc(CS(=O)Cc4cccc(Cl)c4)o3)CC2)c1C (configuration not stated)	7	8	2	2	1	43*	19
Cc1cccc(N/N=C/c2ccc(O)c(O)c2O)c1	7	8	-3	1	1	45*	44*
O=C(CNC(c1ccccc1)c1ccccc1)Nc1ccccc1F	6	-4	6	-3	-3	47*	-4
CC1(C)Cc2c(cnn2-c2ccccc2)C(NC(=O)CCc2ccc(=O)[nH]n2)C1 (configuration not stated)	3	5	-1	0	0	3	.
O=C(O)CSc1cc(C(=O)c2ccccc2O)cn2c(=O)c3c(-c4ccccc4)csc3nc12	-14	8	-5	-2	-2	65*	72*
COc1ccc(N2CCN(C(=O)COC(=O)CCOc3ccc(C)cc3)CC2)cc1	0	13	1	.	.	4	.
CCOc1ccc(N2CC(C(=O)Nc3ccc(F)cc3F)CC2=O)cc1 (configuration not stated)	-10	4	1	0	-2	37*	-5
Cc1cc(O)c(Oc2cc(C)cc(O)c2O)c(O)c1	24	10	11	-3	-2	39*	15
Cc1cc(C)c(S(=O)(=O)/N=C2\C=C(Nc3ccc(C(=O)O)cc3)C(=O)c3ccccc32)c(C)c1	36*	60*	26*	-1	-5	42*	40*
O=C(CSc1c(F)c(F)cc(F)c1F)Nc1ccc(C2SCCS2)cc1	7	8	-3	0	-1	90*	4
CC(=O)Oc1ccc(C(=O)Cc2ccc3ccccc3n2)c(O)c1C	8	13	0	-2	-3	2	.
COc1cc(C2Nc3ccc4ncccc4c3C3=C2C(=O)CCC3)cc(OC)c1O (configuration not stated)	3	8	0	0	2	7	.
CC(=O)NS(=O)(=O)c1ccc2c(c1)C(=O)c1cc(S(=O)(=O)NC(C)=O)ccc1-2	-5	5	2	3	2	-3	.
Cc1cccc(C)c1-n1cccc1/C=C1\SC(=S)N(c2cccc(C(=O)O)c2)C1=O	-12	-5	0	-1	-2	50*	51*
SMILES	PAFAH2 inh	PAFAH1B3 inh	PAFAH1B2 FP inh	VIM-2 inhibitor	IMP-1 inh	pPAFAH FP inh	pPAFAH confirm
CCc1cccc(NC(=O)CN(c2ccc(C)cc2)S(=O)(=O)c2c(C)noc2C)c1	8	0	-3	-1	0	2	.
CCCCc1c(O)nc(SCC(=O)O)[nH]c1=O	1	3	2	-2	-1	1	.
CN(CC(=O)NCCc1ccc(S(N)(=O)=O)cc1)CC(=O)Nc1ccc(Cl)c(C(F)(F)F)c1	-3	-3	2	.	.	.	.
CC1(C)CC(=O)C2=C(C1)c1c(ccc3ccccc13)NC2c1cc([N+](=O)[O-])cc([N+](=O)[O-])c1O (configuration not stated)	35*	20	29*	2	-3	41*	79*
COc1cc(OC)c(OC)cc1/C=C1\Oc2cc(OCC(=O)N3Cc4ccccc4C[C@H]3C(=O)O)ccc2C1=O	-10	6	4	12*	3	37*	44*
Cc1cccc(NC(=S)NNC(=O)c2cccc([N+](=O)[O-])c2)c1	3	2	11	-1	-2	4	.
CSc1ccc(NC(=O)NCCCN2CCC(Cc3ccccc3)CC2)cc1	3	13	1	-2	-2	-4	.
CSc1nc(N(C)CCO)c2sc3nc(-c4ccco4)c4c(c3c2n1)CCC4	4	-1	6	1	11*	40*	4
O=C(NNC(=O)c1ccccc1F)c1ccc(Cl)c(S(=O)(=O)N2CCOCC2)c1	-2	8	2	.	.	5	.
Cc1ccc(NS(=O)(=O)c2cccc(C(=O)N/N=C/c3c(C)nn(-c4ccccc4)c3N3CCCC3)c2)c(C)c1	-1	8	-8	-1	-3	58*	35*
O=C(NCc1cccnc1)c1ccccc1NS(=O)(=O)c1ccc(Br)cc1	10	14	8	.	.	4	.
CCCC(=Nc1ccc(N)cc1)C1=C(O)C(C(=O)OC)C(C)(C)CC1=O (configuration not stated)	16	13	4	-2	-2	40*	5
Cc1nc(N)nc(N)c1Oc1ccc(Cl)cc1	-1	4	7	.	.	.	.
Cc1cccc(S(=O)(=O)Nc2cc(Cl)ccc2N2CCOCC2)c1	1	7	3	.	.	7	.
